# Published values gathered from unrelated publications.
# Lines come from different studies, so protocols differ.
# Target: Activin receptor type-1 (ACVR1, Homo sapiens, UniProt Q04771)
# Sequence (Q04771 21-509, as in one of the studies): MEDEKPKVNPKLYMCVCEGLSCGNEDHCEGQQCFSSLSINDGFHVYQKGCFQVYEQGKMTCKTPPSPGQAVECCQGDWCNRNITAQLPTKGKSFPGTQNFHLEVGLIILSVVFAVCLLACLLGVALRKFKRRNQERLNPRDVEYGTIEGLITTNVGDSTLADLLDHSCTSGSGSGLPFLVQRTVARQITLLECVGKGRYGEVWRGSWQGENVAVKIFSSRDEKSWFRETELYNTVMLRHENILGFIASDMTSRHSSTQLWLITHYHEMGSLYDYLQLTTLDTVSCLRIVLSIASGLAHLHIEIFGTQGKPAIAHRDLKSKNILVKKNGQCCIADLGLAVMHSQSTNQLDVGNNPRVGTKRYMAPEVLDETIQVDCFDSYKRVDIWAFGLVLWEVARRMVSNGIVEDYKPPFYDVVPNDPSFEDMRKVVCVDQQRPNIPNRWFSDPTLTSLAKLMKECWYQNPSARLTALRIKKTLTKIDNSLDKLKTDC
Structure (SMILES),test,conditions,remaining binding [%]
C[C@@H]1CCN(c2nccc(-c3cnn4ncccc34)n2)C1,binding,1 µM,100
Cc1nccc(COC(=O)N2C[C@@H]3[C@@H](CNC(=O)c4ccc5[nH]nnc5c4)[C@@H]3C2)n1,"cell-free assay, competition with immobilised ligand",1 µM,95
Nc1ncc2c(n1)-c1c([nH]c3ccc(C#CC4CC4)cc13)CCCC2,"binding, competition with immobilised ligand",1 µM,100
C[C@H](c1cccc(C#N)c1)n1cc(Cl)cc(C(N)=O)c1=N,"cell-free assay, competition with immobilised ligand",1 µM,88
F[C@@H]1CCN(c2nccc(-c3cnn4ncccc34)n2)C1,binding,1 µM,80
O=C(NCC1CCOCC1)c1n[nH]cc1NC(=O)c1c(F)cccc1F,"binding, competition with immobilised ligand",1 µM,96
O=C(c1ccc(Nc2ncc(Cl)c(-c3ccc(Cl)s3)n2)cc1)N1CCC(N2CCCC2)CC1,"binding, competition with immobilised ligand",1 µM,41
C[C@@H](c1ccc(-n2cnc3c(N)ncnc32)cc1)N1CCc2nn(C)c(Cc3ccccc3)c2C1=O,"binding, competition with immobilised ligand",0.1 µM,85
O=C(O)[C@@H]1[C@@H](Cn2nnc3ccccc3c2=O)CC[C@H]1C(=O)c1ccc(OCCC2CCOCC2)cc1,"cell-free assay, competition with immobilised ligand",1 µM,100
CN(C)c1ncc(F)c(-c2cnn3ncccc23)n1,binding,1 µM,79
O=C(NCCCN1CCOCC1)c1ccc(Nc2nccc(-c3cc4ccccc4s3)n2)cc1,"binding, competition with immobilised ligand",1 µM,14
Cc1cnn2ncc(-c3ccnc(N(C)C)n3)c2c1,binding,1 µM,100
COc1ncc2cc3ccccc3nc2c1C#N,"cell-free assay, competition with immobilised ligand",5 µM,100
COc1cnc(Nc2cccc(S(N)(=O)=O)c2)nc1N1CCN(c2ccccc2)C(=O)C1,"binding, competition with immobilised ligand",1 µM,100
COc1ccnn2ncc(-c3ccnc(N(C)C)n3)c12,binding,1 µM,80
COc1ccc2c(O[C@@H]3C[C@H]4C(=O)N[C@]5(C(=O)O)CC5/C=C\CCCCC[C@H](NC(=O)OC5CCCC5)C(=O)N4C3)cc(-c3csc(NC(=O)C(C)C)n3)nc2c1C (stereo partly drawn),"cell-free assay, competition with immobilised ligand",1 µM,100
CCN1CCN(Cc2ccc(C(=O)Nc3ccc(C)c(Oc4ccc5c(c4)CC(=O)N5)c3)cc2C(F)(F)F)CC1,"binding, competition with immobilised ligand",1 µM,100
COc1ccc2c(c1)O[C@@H](c1ccc(OC)c(OC)c1)C[C@H]2NC(=O)C1(c2ccc3c(c2)OC(F)(F)O3)CC1,"cell-free assay, competition with immobilised ligand",1 µM,100
CN(c1nccc(-c2cnn3ncccc23)n1)C1CC1,binding,1 µM,93
CSc1cccnc1N1CCN(Cc2nc3ccccc3[nH]2)CC1,"cell-free assay, competition with immobilised ligand",1 µM,100
O=C(c1ccc(Nc2ncc(Cl)c(-c3cc4ccccc4s3)n2)cc1)N1CCC(N2CCCC2)CC1,"binding, competition with immobilised ligand",1 µM,69
